IC50 and Drug uptake data for 24 molecules are collected here from ChEMBL document CHEMBL1156156, “Conformationally-restricted amino acid analogues bearing a distal sulfonic acid show selective inhibition of system x(c)(-) over the vesicular glutamate transporter” (Bioorg Med Chem Lett, 2010).

For one assay, the target named is T1, Cystine/glutamate transporter (Homo sapiens, UniProt Q9UPY5).
T1 sequence (Q9UPY5 whole entry): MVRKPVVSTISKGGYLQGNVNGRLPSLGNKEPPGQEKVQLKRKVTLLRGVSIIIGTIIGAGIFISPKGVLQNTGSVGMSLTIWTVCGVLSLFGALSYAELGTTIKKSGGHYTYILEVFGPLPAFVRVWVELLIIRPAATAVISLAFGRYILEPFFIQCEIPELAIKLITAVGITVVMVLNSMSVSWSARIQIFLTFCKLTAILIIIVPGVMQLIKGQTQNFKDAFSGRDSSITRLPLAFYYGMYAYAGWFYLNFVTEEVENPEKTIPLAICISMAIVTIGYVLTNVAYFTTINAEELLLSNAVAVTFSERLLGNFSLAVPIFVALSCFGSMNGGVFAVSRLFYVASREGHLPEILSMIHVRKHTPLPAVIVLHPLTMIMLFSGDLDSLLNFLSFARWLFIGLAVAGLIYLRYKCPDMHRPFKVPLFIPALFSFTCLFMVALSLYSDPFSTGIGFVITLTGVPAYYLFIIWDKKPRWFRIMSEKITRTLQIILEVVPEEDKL
Kind of assay: Inhibition of amino acid transport system xc-.
Details: not given
The method, boiled down: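 Cells were given 100 μM ³H-L-glutamate plus 500 μM inhibitor, and uptake ran for 5 min. Wells were rinsed three times with 0°C HBHS, and cells were lysed in 0.4 M NaOH for 24 h. Acetic acid was added to a lysate aliquot, and radioactivity was counted against background.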
Regarding `N[C@@H](CCS(=O)(=O)O)C(=O)O`, the IC50 (commonly the concentration needed to halve the response being measured) came out at 35 µM. Still for that read-out and setting: as for `N[C@@H](COS(=O)(=O)O)C(=O)O`, the figure is 26 µM; as for `N[C@@H](Cn1oc(=O)[nH]c1=O)C(=O)O` [QUISQUALATE], 5 µM; as for `N[C@H](C(=O)O)c1ccc(C(=O)O)cc1`, 5 µM.

Another assay deals with T2, Cystine/glutamate transporter (Homo sapiens) (UniProt Q9UPY5).
T2 sequence (whole entry): T1 sequence (Q9UPY5 whole entry)
Kind of assay: Inhibition of amino acid transport system xc- in human SNB19 cells assessed as [3H]L-glutamate uptake at 500 uM after 24 hrs by liquid scintillation counting. In kind it is cell-based. As to conditions: SNB-19. The method in brief:
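Uptake begun by adding ³H-L-glutamate (100 μM) with inhibitor (500 μM) to the wells and run for 5 min. Wells rinsed three times with 0°C HBHS, and cells lysed in 0.4 M NaOH for 24 h. A 200 μl aliquot was acidified with acetic acid and radioactivity counted against background.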
As for `Cc1cc(C(N)C(=O)O)sc1C` (stereo unspecified), the Drug uptake was found to be 73%. The same measure, in the same setting: with `NC(Cc1ccc(Br)cc1S(=O)(=O)O)C(=O)O` (stereo unspecified) the figure was 83%.

As for `N[C@@H](C(=O)O)c1ccc(S(=O)(=O)O)s1`, the Drug uptake was determined as 55%.

As for `CC(N)(Cc1ccc(S(=O)(=O)O)cc1)C(=O)O` (stereo unspecified), the Drug uptake turned out to be 106%.

Consider `Cc1csc(C(=O)O)c1N`, for which the Drug uptake amounted to 83%. Still for that read-out and setting: with `N[C@H](Cc1ccc(S(=O)(=O)O)cc1)C(=O)O` the figure was 101%.

As for `NC(C(=O)O)c1csc2ccccc12` (stereo unspecified), the Drug uptake was 53%.

Take `N[C@@H](Cc1ccc(S(=O)(=O)O)cc1)C(=O)O`: the Drug uptake turned out to be 90%. Same read-out and setting: with `N[C@H](C(=O)O)c1ccc(S(=O)(=O)O)s1` the figure was 32%; with `NC(C(=O)O)c1ccc(-c2ccc(C(=O)O)cc2)cc1` (stereo unspecified), 27%; with `NC(C(=O)O)c1ccc(S(=O)(=O)O)s1` (stereo unspecified), 26%. The same measure, in the same setting: as for `NC(C(=O)O)c1ccc(Br)s1` (stereo unspecified), the figure is 83%; as for `N[C@H](C(=O)O)c1ccc(S(=O)(=O)O)cc1`, 55%; as for `N[C@@H](CS)C(=O)O`, 22%. Same read-out and setting: with `NC(C(=O)O)c1ccc(-c2cccs2)s1` (stereo unspecified) the figure was 69%. `NC(C(=O)O)c1c[nH]cn1` (stereo unspecified): the Drug uptake was 96%. For `N[C@@H](C(=O)O)c1ccc(S(=O)(=O)O)cc1`, the Drug uptake amounted to 98%. On the same count and under the same terms, as for `Cc1c(C(=O)O)sc(N)c1C(=O)O`, the figure is 57%.

System in another assay: not listed separately
The experiment in a line: Inhibition of VGLUT.
Details: not given
In turn, `Cc1cc(-c2ccc(/N=N/c3c(S(=O)(=O)O)cc4cc(S(=O)(=O)O)cc(N)c4c3O)c(C)c2)ccc1/N=N/c1c(S(=O)(=O)O)cc2cc(S(=O)(=O)O)cc(N)c2c1O` [TRYPAN BLUE] showed an IC50 of 0.05 µM.

A further assay is filed under the species Rattus norvegicus. Kind of assay: Inhibition of VGLUT in rat brain synaptic vesicles assessed as [3H]L-glutamate uptake at 5 mM after 24 hrs by liquid scintillation counting. The class given is tissue-based.
Details: not given
The method in brief: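 Vesicular uptake used 250 μM L-glutamate as substrate, with inhibitor at 5 mM.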
`Cc1cc(C(N)C(=O)O)sc1C` (stereo unspecified): the Drug uptake was 57%.

`NC(Cc1ccc(Br)cc1S(=O)(=O)O)C(=O)O` (stereo unspecified): the Drug uptake turned out to be 77%.

Turning to `N[C@@H](C(=O)O)c1ccc(S(=O)(=O)O)s1`, the Drug uptake was determined as 104%. Consider `CC(N)(Cc1ccc(S(=O)(=O)O)cc1)C(=O)O` (stereo unspecified), for which the Drug uptake was determined as 98%. For `Cc1csc(C(=O)O)c1N`, the Drug uptake was 91%. The same measure, in the same setting: with `N[C@H](Cc1ccc(S(=O)(=O)O)cc1)C(=O)O` the figure was 102%; with `NC(C(=O)O)c1csc2ccccc12` (stereo unspecified), 31%. As for `N[C@@H](Cc1ccc(S(=O)(=O)O)cc1)C(=O)O`, the Drug uptake came to 131%. As to `N[C@H](C(=O)O)c1ccc(S(=O)(=O)O)s1`, the Drug uptake was 92%.

As for `Nc1c(/N=N/c2ccc(-c3ccc(/N=N/c4cc(S(=O)(=O)O)c5ccccc5c4N)cc3)cc2)cc(S(=O)(=O)O)c2ccccc12`, the Drug uptake came out at 31%. The same measure, in the same setting: as for `NC(C(=O)O)c1ccc(-c2ccc(C(=O)O)cc2)cc1` (stereo unspecified), the figure is 75%.

As for `NC(C(=O)O)c1ccc(S(=O)(=O)O)s1` (stereo unspecified), the Drug uptake was determined as 81%. Still for that read-out and setting: as for `NC(C(=O)O)c1ccc(Br)s1` (stereo unspecified), the figure is 37%; as for `N[C@H](C(=O)O)c1ccc(S(=O)(=O)O)cc1`, 105%.

Regarding `NC(C(=O)O)c1ccc(-c2cccs2)s1` (stereo unspecified), the Drug uptake is 53%. Same read-out and setting: with `NC(C(=O)O)c1c[nH]cn1` (stereo unspecified) the figure was 95%; with `N[C@@H](C(=O)O)c1ccc(S(=O)(=O)O)cc1`, 108%. Still for that read-out and setting: as for `Cc1c(C(=O)O)sc(N)c1C(=O)O`, the figure is 44%.
